Source: ChEMBL document CHEMBL4811254, “Beyond Basicity: Discovery of Nonbasic DENV-2 Protease Inhibitors with Potent Activity in Cell Culture” (J Med Chem, 2021)
The source made the active and inactive calls.

Columns and labels:
[1] = Passive membrane permeability of the compound in phosphate buffered saline assessed as concentration of the compound in acceptor plate at 200 uM incubated for 5 hrs by PAMPA assay based HPLC analysis; assay type: ADME
Method in brief: (§1)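 Precoated trilayer PAMPA, 5 h incubation. Acceptor and donor concentrations measured after 5 h. Permeability and mass retention calculated by a literature method.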

[2] = Passive membrane permeability of the compound in phosphate buffered saline assessed as concentration of the compound in donor plate at 200 uM incubated for 5 hrs by PAMPA assay based HPLC analysis; assay type: ADME; method in brief: as §1
[3] = Passive membrane permeability of the compound in phosphate buffered saline at 200 uM incubated for 5 hrs by PAMPA assay based HPLC analysis; assay type: ADME; settings: PAMPA, read-out: permeability; method in brief: as §1
[4] = Passive membrane permeability of the compound in phosphate buffered saline assessed as mass retention of the compound at 200 uM incubated for 5 hrs by PAMPA assay based HPLC analysis; assay type: ADME; method in brief: as §1
[5] = molecular target: Genome polyprotein (dengue virus type 2) (UniProt P29990); test: Inhibition of NS2B-NS3 protease in DENV2proHeLa system assessed as inhibition of luciferase signal at 12.5 uM incubated for 24 hrs by luciferase reporter gene assay; assay type: cell-based; settings: HeLa
Method in brief: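 Stable DENV2proHeLa cells seeded at 2 × 10⁴/well and dosed immediately, then incubated 24 h at 37 °C. Cells lysed 15 min at room temperature. Luciferase read with coelenterazine (2.75 μM in PBS) injection, luminescence 5 s. Triplicates; percent inhibition calculated relative to untreated control; background from cell-free wells.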

Genome polyprotein = Genome polyprotein (dengue virus type 2, UniProt P29990); test: Inhibition of NS2B-NS3 protease in DENV2proHeLa system assessed as inhibition of luciferase signal incubated for 24 hrs by luciferase reporter gene assay; assay type: cell-based, HeLa
Method in brief: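 HeLa cells stably carrying the reporter system, 2 × 10⁴ per well, given inhibitor at seeding and held 24 h at 37 °C. Cells lysed 15 min at room temperature. Luciferase read for 5 s after injecting coelenterazine (2.75 μM in PBS). Triplicate wells per concentration; percent inhibition taken against untreated cells. EC50/EC90 from 4-parameter dose-response fit, background from cell-free wells subtracted.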

[6] = Cytotoxicity against human HeLa cells assessed as reduction in cell viability incubated for 24 hrs by CellTiter-Blue assay; assay type: cell-based
Method in brief: (§2)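 Viability by CellTiter-Blue in HeLa or Huh-7 cells exposed to compound dilutions. Plates run in parallel with the reporter assay (HeLa) or the virus titer assay (Huh-7).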

[7] = molecular target: Prothrombin (Homo sapiens) (UniProt P00734); test: Inhibition of thrombin in human plasma using Boc-Val-Pro-Arg-AMC as substrate at 25 uM preincubated with enzyme for 15 mins followed by substrate addition and measured for 15 mins by fluorimetric assay; assay type: cell-free; settings: time 30.0 min
Trypsin (Homo sapiens) = Trypsin (Homo sapiens) (UniProt P07477+P07478+P35030); test: Inhibition of trypsin (unknown origin) using Boc-Val-Pro-Arg-AMC as substrate at 50 uM preincubated with enzyme for 15 mins followed by substrate addition and measured for 15 mins by fluorimetric assay; assay type: protein assay; settings: time 30.0 min
[8] = molecular target: Genome polyprotein (West Nile virus) (UniProt P06935); test: Inhibition of WNV NS2B-NS3 protease expressed in Escherichia coli BL21 lambda(DE3) using FRET substrate preincubated with enzyme for 15 mins in presence of detergent CHAPS followed by substrate addition for 15 mins by fluorescence based analysis; settings: time 30.0 min
Chain of Genome polyprotein (West Nile virus) (P06935 whole entry): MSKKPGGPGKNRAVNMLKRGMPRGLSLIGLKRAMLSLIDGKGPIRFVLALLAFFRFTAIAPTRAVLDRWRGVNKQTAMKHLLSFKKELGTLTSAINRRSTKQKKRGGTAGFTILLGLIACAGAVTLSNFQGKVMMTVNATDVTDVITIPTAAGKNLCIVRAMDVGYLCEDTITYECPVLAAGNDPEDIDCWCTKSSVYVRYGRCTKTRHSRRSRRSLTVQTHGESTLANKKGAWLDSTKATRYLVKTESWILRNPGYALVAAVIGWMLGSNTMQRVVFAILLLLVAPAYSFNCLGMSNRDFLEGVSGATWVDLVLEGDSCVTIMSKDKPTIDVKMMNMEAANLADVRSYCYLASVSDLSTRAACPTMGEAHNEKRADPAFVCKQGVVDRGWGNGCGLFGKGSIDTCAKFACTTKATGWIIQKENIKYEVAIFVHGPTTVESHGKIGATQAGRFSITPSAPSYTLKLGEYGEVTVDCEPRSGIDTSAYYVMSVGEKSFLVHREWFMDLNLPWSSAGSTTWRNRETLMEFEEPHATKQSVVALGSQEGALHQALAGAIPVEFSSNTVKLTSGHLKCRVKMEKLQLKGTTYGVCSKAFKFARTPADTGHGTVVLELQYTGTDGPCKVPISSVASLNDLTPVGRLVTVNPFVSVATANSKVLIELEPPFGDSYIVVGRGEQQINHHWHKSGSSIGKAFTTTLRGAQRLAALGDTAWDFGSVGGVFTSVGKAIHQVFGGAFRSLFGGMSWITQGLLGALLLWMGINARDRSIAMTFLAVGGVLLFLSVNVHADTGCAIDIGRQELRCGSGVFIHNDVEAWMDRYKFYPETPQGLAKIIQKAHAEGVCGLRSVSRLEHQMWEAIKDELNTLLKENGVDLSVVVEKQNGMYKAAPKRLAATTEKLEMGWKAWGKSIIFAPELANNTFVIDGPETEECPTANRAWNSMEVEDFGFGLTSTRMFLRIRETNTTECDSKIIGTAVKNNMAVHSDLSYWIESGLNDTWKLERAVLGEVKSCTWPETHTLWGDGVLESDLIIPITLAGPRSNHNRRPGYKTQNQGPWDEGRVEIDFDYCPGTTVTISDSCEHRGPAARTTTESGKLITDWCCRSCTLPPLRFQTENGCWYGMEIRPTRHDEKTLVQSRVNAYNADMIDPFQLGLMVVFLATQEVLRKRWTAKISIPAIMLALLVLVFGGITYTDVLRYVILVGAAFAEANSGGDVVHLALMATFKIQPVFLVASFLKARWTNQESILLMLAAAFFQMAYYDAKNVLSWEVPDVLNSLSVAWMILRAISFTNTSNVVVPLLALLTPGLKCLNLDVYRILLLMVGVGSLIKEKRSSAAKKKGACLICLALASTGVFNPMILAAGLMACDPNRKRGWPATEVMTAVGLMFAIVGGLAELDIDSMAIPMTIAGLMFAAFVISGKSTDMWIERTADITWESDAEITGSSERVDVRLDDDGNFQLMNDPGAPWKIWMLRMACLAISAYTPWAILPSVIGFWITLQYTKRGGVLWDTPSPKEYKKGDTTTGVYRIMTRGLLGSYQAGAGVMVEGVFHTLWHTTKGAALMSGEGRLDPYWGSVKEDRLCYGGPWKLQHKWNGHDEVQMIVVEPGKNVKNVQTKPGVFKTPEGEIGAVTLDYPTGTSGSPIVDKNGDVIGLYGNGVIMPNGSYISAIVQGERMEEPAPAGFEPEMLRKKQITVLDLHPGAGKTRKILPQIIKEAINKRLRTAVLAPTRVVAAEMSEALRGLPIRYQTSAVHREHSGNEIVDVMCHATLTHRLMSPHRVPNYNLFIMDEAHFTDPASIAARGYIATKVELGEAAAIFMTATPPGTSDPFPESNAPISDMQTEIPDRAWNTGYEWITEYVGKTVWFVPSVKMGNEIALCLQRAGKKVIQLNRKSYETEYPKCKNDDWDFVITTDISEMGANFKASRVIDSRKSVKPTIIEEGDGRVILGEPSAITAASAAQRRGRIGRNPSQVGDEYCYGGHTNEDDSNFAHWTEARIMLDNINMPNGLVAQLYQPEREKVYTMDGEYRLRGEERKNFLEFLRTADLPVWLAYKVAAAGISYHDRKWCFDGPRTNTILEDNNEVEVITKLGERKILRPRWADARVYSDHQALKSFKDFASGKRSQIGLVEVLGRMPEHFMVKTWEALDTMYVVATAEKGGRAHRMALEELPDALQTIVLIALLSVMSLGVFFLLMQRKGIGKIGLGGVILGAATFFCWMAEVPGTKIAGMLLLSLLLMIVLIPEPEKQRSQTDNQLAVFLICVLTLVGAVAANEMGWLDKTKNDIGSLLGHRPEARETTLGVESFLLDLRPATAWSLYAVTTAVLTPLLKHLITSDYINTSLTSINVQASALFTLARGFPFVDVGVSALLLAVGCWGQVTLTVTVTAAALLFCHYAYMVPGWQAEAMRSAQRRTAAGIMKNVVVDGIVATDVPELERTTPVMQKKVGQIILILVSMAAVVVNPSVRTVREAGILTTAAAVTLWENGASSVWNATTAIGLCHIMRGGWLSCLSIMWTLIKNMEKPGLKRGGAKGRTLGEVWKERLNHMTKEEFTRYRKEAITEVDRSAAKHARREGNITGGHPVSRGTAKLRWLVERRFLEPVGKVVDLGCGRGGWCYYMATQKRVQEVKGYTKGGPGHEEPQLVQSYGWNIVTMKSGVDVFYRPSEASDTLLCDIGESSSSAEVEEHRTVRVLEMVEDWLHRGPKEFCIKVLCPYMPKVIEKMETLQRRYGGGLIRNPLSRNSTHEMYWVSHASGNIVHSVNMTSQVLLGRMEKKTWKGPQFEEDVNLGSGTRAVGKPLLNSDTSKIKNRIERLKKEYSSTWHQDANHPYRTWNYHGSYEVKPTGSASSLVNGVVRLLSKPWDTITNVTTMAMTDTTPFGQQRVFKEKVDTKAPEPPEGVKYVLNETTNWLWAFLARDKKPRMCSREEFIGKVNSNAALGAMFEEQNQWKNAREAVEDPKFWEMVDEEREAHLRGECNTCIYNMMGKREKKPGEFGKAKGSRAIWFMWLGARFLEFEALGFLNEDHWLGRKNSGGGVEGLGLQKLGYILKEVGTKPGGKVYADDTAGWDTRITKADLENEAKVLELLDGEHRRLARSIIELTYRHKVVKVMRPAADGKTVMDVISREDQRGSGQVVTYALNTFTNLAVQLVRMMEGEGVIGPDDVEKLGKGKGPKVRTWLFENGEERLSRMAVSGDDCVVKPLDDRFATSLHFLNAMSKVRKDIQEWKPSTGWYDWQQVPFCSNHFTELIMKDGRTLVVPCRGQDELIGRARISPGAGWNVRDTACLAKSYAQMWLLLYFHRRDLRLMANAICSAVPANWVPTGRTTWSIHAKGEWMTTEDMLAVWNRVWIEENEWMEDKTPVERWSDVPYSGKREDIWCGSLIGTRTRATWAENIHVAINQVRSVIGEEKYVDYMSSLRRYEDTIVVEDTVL

[9] = molecular target: Genome polyprotein (dengue virus type 2) (UniProt P29990); test: Inhibition of DENV2 NS2B-NS3 protease expressed in Escherichia coli BL21 lambda(DE3) using FRET substrate preincubated with enzyme for 15 mins in presence of detergent CHAPS followed by substrate addition for 15 mins by fluorescence based analysis; settings: time 30.0 min
dengue virus type 2 [10] = test: (§3) Antiviral activity against DENV2 infected in human Huh7 cells assessed as reduction in virus titer in cell supernatant by measuring inhibition of plaque formation using VeroE6 cells at 12.5 uM preincubated with viral infected Huh7 cells for 48 hrs and measured following infection of VeroE6 cells with supernatants for 7 days by plaque assay based crystal violet staining analysis; assay type: functional; settings: Huh-7, 216 h, time 9 day
Method in brief: (§4)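 Huh-7 cells seeded at 1 × 10⁴/well and incubated overnight. Infected with DENV-2 at MOI 1 for 2 h, then medium changed and compound added. […] Pooled supernatants titred by plaque assay on VeroE6 cells: 10⁻¹ to 10⁻⁶ dilutions, 1 h infection, 7 days, formaldehyde fix, crystal violet.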

dengue virus type 2 [11] = test: as §3, with “cells” for “cells at 12.5 uM”; assay type: functional, organism-based, Huh-7; method in brief: as §4
Huh-7 = test: Cytotoxicity against human Huh-7 cells assessed as reduction in cell viability at 12.5 uM incubated for 48 hrs by CellTiter-Blue assay; assay type: cell-based; settings: huh-7, 48 h; method in brief: as §2
[12] = Stability of the compound assessed as bovine pancreas trypsin-mediated parent compound depletion at 0.1 mg/ml incubated for 120 mins by HPLC analysis; assay type: ADME, Bos taurus; settings: cattle, isolated protein, 2 h
Method in brief: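 Compound incubated with α-chymotrypsin or bovine trypsin in buffer for 120 min at 37 °C; parent compound depletion monitored.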

[13] = molecular target: Genome polyprotein (dengue virus type 2) (UniProt P29990); test: Binding affinity to DENV2 NS2B-NS3 protease expressed in Escherichia coli BL21 lambda(DE3) assessed as quenching of fluorescence of tryptophan residue of the enzyme incubated for 1 hr by tryptophan fluorescence quenching assay; settings: dose 10-50 µM
Method in brief: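 Compound added to isolated DENV-2 protease; tryptophan fluorescence quenching monitored across concentrations. Aprotinin added as active-site competitor to test displacement.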

[14] = molecular target: Genome polyprotein (dengue virus type 2) (UniProt P29990); test: Binding affinity to DENV2 NS2B-NS3 protease expressed in Escherichia coli BL21 lambda(DE3) assessed as quenching of fluorescence of tryptophan residue of the enzyme at 50 uM incubated for 1 hr in presence of aprotinin by tryptophan fluorescence quenching assay

Row | SMILES | Activity [1] [µM] | Activity [2] [µM] | Papp at 5 h, 200 µM [3] [×10⁻⁶ cm/s] | Activity [4] [%] | inhibition [5] [%] | EC50 (Genome polyprotein) [µM] | CC50 at 24 h [6] [µM] | inhibition [7] | inhibition (Trypsin (Homo sapiens)) | inhibition [8] | inhibition [9] | inhibition at 12.5 µM (dengue virus type 2 [10]) [%] | EC50 (dengue virus type 2 [11]; Huh-7) [µM] | EC90 (dengue virus type 2 [11]; Huh-7, 216 h, time 9 day) [µM] | Activity (Huh-7) [%] | Stabilty [12] | Activity [13] | Activity [14]
1 | O=C1NC(=O)C(c2ccccc2)(c2ccccc2)N1 [PHENYTOIN] | 25 | 166 | 5.7 | 8.7 |  |  |  |  |  |  |  |  |  |  |  |  |  | 
2 | NC(=O)c1cccc(NC(=O)[C@@H](NC(=O)c2ccc(Oc3cccc4c3C(=O)CC4)cc2)c2ccc(OCc3ccccc3)cc2)c1 |  |  |  |  | 57 | 3.9 | > 100 | inactive | inactive | Active |  |  |  |  |  |  |  | 
3 | NC(=O)c1cccc(NC(=O)[C@@H](NC(=O)c2ccc(Oc3ccc4c(c3)OCO4)cc2)c2ccc(OCc3ccccc3)cc2)c1 | 3.7 | 180 | 0.8 | 8.7 | 78 | 1.5 | > 100 | inactive | inactive |  | Active | 98 | 2.2 | 6.8 | < 20 |  |  | 
4 | NC(=O)c1ccc(CNC(=O)[C@@H](NC(=O)c2ccc(OCc3ccccc3)cc2)c2ccc(OCc3ccccc3)cc2)cc1 |  |  |  |  | 64 | 4 | > 25 | inactive | inactive | Active | Active |  |  |  |  |  |  | 
5 | NC(=O)c1cccc(NC(=O)[C@@H](NC(=O)c2ccc(Oc3ccc4c(c3)OCCO4)cc2)c2ccc(OCc3ccccc3)cc2)c1 |  |  |  |  | 61 | 3.8 | > 100 | inactive | inactive | Active | Active |  |  |  |  |  |  | 
6 | CCCCCCCS(=O)(=O)N[C@H](C(=O)NCc1ccc(C(N)=O)cc1)c1ccc(OCc2ccccc2)cc1 |  |  |  |  | 47 | 11 | > 25 | inactive | inactive | Active |  |  |  |  |  |  |  | 
7 | N=C(N)NCCC[C@H](NC(=O)c1ccccc1)C(=O)NC(CCCCN)C(=O)NC(C(N)=O)c1ccc(OCc2ccccc2)cc1 (stereo partly drawn) |  |  |  |  |  |  |  |  |  | Active | Active | 50 |  |  | < 20 | Unstable |  | 
8 | NC(=O)c1ccc(CNC(=O)[C@@H](NC(=O)c2ccc(-c3cccs3)s2)c2ccc(OCc3ccccc3)cc2)cc1 |  |  |  |  | 63 | 6.2 | > 100 | inactive | inactive |  |  |  |  |  |  |  | Active | inactive
9 | NC(=O)c1cccc(NC(=O)[C@@H](NC(=O)c2ccc(-c3cncnc3)cc2)c2ccc(OCc3ccccc3)cc2)c1 |  |  |  |  | 59 | 8.1 | > 50 | inactive | inactive | Active | Active |  |  |  |  |  |  | 
